# Experiments:
# [1] = biological target: T1, Bromodomain-containing protein 9 (Homo sapiens) (UniProt Q9H8M2)
# T1 sequence (whole entry): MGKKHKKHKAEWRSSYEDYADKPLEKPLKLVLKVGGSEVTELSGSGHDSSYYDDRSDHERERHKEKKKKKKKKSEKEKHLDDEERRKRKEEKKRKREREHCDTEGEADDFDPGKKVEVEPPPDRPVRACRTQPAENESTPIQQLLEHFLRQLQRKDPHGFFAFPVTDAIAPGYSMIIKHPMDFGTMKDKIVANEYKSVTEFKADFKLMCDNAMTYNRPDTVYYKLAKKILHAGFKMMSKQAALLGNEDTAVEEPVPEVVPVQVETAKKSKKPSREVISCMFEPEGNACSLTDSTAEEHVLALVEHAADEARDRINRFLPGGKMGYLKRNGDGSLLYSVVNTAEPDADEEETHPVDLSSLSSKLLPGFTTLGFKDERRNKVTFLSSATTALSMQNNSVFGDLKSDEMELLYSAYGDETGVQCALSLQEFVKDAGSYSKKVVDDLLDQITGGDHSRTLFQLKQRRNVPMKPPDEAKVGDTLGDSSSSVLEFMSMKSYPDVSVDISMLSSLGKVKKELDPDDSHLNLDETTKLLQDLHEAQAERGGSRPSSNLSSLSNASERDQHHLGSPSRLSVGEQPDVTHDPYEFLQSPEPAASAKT
# [2] = biological target: Histone acetyltransferase KAT2B (Homo sapiens, UniProt Q92831); assay: Inhibition of human PCAF expressed in Escherichia coli BL21 after 1 hr by BROMOscan assay
# [3] = biological target: Nucleosome-remodeling factor subunit BPTF (Homo sapiens, UniProt Q12830); assay: Inhibition of human His tagged FALZ incubated for 30 mins followed by addition of biotinylated peptide and further incubation for 30 mins measured by AlphaScreen assay
# [4] = biological target: T2, Chromatin remodeling regulator CECR2 (Homo sapiens, UniProt Q9BXF3); assay: Inhibition of human CECR2 expressed in Escherichia coli BL21 after 1 hr by BROMOscan assay
# [5] = biological target: T2, Chromatin remodeling regulator CECR2; assay: Inhibition of human His tagged CECR2 incubated for 30 mins followed by addition of biotinylated peptide and further incubation for 30 mins measured by AlphaScreen assay
# [6] = biological target: T3, Bromodomain-containing protein 9 (Homo sapiens, UniProt Q9H8M2); assay: Inhibition of human His tagged BRD9 incubated for 30 mins followed by addition of biotinylated peptide and further incubation for 30 mins measured by AlphaScreen assay
# T3 sequence (Q9H8M2 whole entry): T1 sequence (whole entry)
# [7] = biological target: Bromodomain adjacent to zinc finger domain protein 2A (Homo sapiens, UniProt Q9UIF9); assay: Inhibition of human BAZ2A expressed in Escherichia coli BL21 after 1 hr by BROMOscan assay
# [8] = Aqueous solubility of compound; format: physicochemical; conditions: buffer
# [9] = Fraction absorbed in CD-1 mouse at 3 mg/kg, po; format: ADME, organism-based; conditions: in vivo, read-out: Fabs
# Procedure, shortened: (§1)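 Female CD-1 mice (n = 3), single dosing: intravenous 1.0 mg/kg, or oral 3.0 mg/kg given as a suspension. Blood levels were followed over time to derive clearance, volume of distribution, elimination half-life, Cmax, Tmax, AUC0−∞, oral bioavailability and fraction absorbed.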
# RKO = assay: Growth inhibition of human RKO cells after 72 hrs; format: functional
# [10] = Volume of distribution in CD-1 mouse blood at 1 mg/kg, iv administered as bolus; format: ADME, organism-based; conditions: whole blood
# Procedure, shortened: as §1
# SW-620 = assay: Growth inhibition of human SW620 cells after 72 hrs; format: functional; conditions: SW-620, 72 h
# NCI-H1437 = assay: Growth inhibition of human NCI-H1437 cells after 72 hrs; format: functional; conditions: NCI-H1437, 72 h
# [11] = biological target: T4, Bromodomain-containing protein 1 (Homo sapiens, UniProt O95696); assay: Inhibition of human His tagged BRPF2 incubated for 30 mins followed by addition of biotinylated peptide and further incubation for 30 mins measured by AlphaScreen assay
# T4 sequence (O95696 whole entry): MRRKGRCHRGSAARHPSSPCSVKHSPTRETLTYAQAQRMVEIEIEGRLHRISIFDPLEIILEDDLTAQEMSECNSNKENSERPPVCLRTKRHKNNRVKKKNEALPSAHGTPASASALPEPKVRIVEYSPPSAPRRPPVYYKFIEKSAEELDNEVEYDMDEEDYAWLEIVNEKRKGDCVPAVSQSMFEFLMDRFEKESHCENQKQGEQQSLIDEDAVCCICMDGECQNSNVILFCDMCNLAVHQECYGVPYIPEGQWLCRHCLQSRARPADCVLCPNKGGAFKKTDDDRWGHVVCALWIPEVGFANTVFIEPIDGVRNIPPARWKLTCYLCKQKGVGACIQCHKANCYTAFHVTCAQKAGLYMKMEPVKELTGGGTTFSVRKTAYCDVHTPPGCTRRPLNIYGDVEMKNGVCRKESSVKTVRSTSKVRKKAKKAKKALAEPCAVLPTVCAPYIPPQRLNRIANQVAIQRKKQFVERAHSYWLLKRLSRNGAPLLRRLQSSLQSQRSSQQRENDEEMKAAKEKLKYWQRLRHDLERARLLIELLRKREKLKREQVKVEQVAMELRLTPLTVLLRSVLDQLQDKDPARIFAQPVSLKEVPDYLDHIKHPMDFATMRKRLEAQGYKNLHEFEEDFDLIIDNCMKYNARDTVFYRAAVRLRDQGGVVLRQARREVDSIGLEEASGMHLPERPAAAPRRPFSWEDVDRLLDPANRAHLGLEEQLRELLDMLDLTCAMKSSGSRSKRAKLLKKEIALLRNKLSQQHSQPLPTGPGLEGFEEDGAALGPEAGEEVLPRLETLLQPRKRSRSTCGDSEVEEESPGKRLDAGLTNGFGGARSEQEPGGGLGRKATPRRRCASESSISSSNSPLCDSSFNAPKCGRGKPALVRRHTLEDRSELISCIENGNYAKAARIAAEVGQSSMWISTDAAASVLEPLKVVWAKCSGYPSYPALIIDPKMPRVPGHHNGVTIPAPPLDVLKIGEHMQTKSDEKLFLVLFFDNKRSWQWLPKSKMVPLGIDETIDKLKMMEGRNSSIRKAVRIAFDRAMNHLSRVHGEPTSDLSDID
# [12] = Cmax in CD-1 mouse blood at 3 mg/kg, po; format: ADME, organism-based; design: dose 3 mg/kg, route oral; conditions: whole blood
# Procedure, shortened: as §1
# [13] = biological target: T4, Bromodomain-containing protein 1; assay: Binding affinity to human BRPF2 by isothermal titration calorimetry
# THP-1 = assay: Growth inhibition of human THP1 cells after 72 hrs; format: functional; conditions: THP-1, 72 h
# IM-9 = assay: Growth inhibition of human IM9 cells after 72 hrs; format: functional; conditions: IM-9, 72 h
# MV4-11 = assay: Growth inhibition of human MV4-11 cells after 72 hrs; format: functional; conditions: MV4-11, 72 h
# SK-CO-1 = assay: Growth inhibition of human SKCO1 cells after 72 hrs; format: functional; conditions: SK-CO-1, 72 h
# [14] = Fraction unbound in mouse plasma; format: ADME, cell-free
# HepG2 = assay: Growth inhibition of human HepG2 cells after 72 hrs; format: functional; conditions: HepG2, 72 h
# OCI-AML2 = assay: Growth inhibition of human OCI-AML2 cells after 72 hrs; format: functional; conditions: OCI-AML2, 72 h
# T2 sequence (Q9BXF3 whole entry): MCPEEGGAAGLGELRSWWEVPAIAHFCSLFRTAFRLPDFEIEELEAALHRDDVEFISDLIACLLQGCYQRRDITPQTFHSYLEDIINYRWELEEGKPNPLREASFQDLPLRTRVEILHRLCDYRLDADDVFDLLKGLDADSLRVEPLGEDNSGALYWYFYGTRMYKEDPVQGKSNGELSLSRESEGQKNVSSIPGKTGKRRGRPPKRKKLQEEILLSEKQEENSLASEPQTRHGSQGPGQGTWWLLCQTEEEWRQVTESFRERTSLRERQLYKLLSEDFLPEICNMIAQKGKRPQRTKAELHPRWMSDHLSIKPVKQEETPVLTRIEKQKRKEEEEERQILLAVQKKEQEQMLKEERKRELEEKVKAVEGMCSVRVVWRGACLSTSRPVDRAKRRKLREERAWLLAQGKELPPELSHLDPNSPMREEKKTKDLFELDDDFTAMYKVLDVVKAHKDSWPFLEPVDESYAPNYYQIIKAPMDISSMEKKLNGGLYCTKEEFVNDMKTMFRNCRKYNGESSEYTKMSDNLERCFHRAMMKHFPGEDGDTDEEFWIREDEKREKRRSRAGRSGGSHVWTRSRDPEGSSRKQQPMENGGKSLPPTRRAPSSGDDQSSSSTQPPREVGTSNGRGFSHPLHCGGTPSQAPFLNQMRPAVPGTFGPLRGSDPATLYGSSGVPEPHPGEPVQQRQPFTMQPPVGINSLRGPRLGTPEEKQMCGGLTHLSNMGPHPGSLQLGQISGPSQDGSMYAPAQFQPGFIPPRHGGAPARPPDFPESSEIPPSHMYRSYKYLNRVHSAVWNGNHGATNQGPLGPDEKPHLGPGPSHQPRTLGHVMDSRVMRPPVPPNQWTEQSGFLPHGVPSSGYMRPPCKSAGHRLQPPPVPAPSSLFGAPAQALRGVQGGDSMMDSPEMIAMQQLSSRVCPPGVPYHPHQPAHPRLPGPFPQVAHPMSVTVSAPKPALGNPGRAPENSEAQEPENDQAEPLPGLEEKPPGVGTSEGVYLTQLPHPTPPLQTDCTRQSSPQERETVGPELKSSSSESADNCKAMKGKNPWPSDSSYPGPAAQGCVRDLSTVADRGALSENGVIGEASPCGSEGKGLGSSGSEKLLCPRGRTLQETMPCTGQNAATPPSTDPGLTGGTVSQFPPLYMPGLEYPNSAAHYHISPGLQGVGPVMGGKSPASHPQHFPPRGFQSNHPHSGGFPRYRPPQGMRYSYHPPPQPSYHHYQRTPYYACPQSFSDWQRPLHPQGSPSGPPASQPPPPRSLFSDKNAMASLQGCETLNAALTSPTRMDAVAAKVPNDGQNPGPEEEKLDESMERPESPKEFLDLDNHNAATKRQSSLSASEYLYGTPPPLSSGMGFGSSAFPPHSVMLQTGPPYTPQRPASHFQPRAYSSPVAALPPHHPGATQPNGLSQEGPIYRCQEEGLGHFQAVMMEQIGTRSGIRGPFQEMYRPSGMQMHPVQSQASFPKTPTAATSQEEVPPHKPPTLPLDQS
# Chain of Bromodomain adjacent to zinc finger domain protein 2A (Q9UIF9 whole entry, the tested form may be a part): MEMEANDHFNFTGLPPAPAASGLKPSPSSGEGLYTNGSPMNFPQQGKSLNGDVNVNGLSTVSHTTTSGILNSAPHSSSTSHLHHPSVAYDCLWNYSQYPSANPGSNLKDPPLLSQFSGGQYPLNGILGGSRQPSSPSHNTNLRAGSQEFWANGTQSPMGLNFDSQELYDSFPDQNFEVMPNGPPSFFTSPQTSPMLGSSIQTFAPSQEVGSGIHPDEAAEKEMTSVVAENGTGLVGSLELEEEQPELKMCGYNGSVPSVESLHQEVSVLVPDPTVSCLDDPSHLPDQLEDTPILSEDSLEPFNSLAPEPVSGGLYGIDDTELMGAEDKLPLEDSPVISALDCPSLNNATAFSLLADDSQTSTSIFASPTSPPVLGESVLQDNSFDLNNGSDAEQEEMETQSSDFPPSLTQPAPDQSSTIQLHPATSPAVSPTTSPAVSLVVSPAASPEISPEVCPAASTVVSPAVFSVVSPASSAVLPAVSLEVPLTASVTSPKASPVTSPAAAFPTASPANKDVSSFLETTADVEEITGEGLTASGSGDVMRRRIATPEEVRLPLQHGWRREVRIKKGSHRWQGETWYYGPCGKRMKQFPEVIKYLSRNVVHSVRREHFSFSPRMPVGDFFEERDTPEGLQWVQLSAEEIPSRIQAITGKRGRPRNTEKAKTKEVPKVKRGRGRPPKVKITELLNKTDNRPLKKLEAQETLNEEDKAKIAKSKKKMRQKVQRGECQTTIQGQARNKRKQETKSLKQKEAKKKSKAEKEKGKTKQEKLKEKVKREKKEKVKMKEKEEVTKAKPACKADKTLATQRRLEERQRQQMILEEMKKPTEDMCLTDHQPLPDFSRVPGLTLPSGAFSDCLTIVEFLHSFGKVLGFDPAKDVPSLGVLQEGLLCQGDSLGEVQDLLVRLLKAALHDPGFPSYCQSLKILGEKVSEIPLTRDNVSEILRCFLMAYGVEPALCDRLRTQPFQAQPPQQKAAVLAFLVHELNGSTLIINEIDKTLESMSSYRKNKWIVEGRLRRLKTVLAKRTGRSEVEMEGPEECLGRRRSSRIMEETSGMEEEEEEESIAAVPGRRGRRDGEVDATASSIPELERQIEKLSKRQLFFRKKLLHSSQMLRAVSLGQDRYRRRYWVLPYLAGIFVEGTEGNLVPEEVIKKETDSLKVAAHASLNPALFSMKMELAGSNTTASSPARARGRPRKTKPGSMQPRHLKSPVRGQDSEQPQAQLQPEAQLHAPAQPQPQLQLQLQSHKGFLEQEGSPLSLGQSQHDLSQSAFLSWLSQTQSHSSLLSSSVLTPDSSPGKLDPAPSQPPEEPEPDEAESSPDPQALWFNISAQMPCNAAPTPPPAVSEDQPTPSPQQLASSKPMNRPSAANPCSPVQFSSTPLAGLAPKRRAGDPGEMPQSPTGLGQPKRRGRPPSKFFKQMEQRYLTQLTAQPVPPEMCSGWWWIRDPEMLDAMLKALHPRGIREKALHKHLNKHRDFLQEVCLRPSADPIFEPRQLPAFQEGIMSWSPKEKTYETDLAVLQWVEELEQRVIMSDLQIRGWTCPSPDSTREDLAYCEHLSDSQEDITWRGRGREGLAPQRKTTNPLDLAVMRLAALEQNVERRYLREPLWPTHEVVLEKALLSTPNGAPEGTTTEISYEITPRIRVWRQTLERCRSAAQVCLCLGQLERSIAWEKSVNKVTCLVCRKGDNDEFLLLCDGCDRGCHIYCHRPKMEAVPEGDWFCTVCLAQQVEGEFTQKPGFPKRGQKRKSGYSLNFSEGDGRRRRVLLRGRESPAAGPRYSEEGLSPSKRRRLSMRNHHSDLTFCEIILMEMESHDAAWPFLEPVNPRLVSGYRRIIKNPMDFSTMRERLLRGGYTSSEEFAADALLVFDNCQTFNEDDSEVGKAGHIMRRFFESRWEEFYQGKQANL
# Chain of Histone acetyltransferase KAT2B (Q92831 whole entry): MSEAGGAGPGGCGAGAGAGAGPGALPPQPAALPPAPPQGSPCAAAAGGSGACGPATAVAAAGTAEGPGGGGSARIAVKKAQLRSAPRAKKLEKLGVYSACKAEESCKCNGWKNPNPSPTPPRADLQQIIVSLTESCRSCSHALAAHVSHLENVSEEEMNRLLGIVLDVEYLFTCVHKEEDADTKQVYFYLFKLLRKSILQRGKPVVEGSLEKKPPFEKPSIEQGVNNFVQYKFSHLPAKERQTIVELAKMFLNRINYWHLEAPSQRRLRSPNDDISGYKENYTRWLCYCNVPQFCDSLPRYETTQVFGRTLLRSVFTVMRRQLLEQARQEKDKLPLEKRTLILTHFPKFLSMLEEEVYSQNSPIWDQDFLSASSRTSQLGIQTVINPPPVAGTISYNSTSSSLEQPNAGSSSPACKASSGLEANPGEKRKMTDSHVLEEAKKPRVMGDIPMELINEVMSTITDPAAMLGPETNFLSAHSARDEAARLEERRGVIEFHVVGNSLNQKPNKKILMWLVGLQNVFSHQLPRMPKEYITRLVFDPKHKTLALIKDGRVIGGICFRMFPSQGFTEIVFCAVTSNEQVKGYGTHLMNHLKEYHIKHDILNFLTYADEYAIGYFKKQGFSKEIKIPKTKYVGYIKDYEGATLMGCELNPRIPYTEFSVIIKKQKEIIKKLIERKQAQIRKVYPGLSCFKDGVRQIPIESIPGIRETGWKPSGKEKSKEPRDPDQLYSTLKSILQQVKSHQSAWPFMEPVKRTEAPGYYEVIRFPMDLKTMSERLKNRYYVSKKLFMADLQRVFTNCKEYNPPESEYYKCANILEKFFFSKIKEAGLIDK
smiles,measurement,setting,value
Cc1cc(C#N)ccc1S(=O)(=O)Nc1ccc2c(ccc(=O)n2C)c1,ΔTm,[1],2.2 °C
CCc1cc2cc(NS(=O)(=O)c3ccc(C#N)cc3)ccc2n(CC)c1=O,IC50,[2],> 100 µM
same,IC50,[3],> 20 µM
same,IC50,[4],> 100 µM
same,IC50,[5],> 20 µM
same,IC50,[6],> 20 µM
same,IC50,[7],> 100 µM
Cc1cc2cc(NS(=O)(=O)c3ccc(C#N)cc3)ccc2n(C)c1=O,solubility,[8],100 µM
same,Fa,[9],51%
same,GI50,RKO,1 to 10 µM
same,Vd,[10],0.7 L/kg
same,GI50,SW-620,1 to 10 µM
same,ΔTm,[1],3.5 °C
same,GI50,NCI-H1437,1 to 10 µM
same,IC50,[11],0.76 µM
same,Cmax,[12],4 µM
same,Kd,[13],0.21 µM
same,GI50,THP-1,5.7 µM
same,GI50,IM-9,1 to 10 µM
same,GI50,MV4-11,9.9 µM
same,GI50,SK-CO-1,1 to 10 µM
same,fraction unbound,[14],0.03
same,IC50,[6],1.1 µM
same,GI50,HepG2,1 to 10 µM
same,GI50,OCI-AML2,1.3 µM

# From ChEMBL document CHEMBL4052588, “Design of a Biased Potent Small Molecule Inhibitor of the Bromodomain and PHD Finger-Containing (BRPF) Proteins Suitable for Cellular and in Vivo Studies” (J Med Chem, 2017)
